Measured values: ChEMBL document CHEMBL4024803, “New Steroidal 4-Aminoquinolines Antagonize Botulinum Neurotoxin Serotype A in Mouse Embryonic Stem Cell Derived Motor Neurons in Postintoxication Model” (J Med Chem, 2018)
In brackets after ≈: the same amount, converted by molar mass.

Tests used:
Cytochrome P450 3A4 = Cytochrome P450 3A4 (Homo sapiens, UniProt P08684); assay: Inhibition of CYP3A4 (unknown origin) using DBF as substrate; assay type: ADME
In short: (§1)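 Active CYP450 enzyme incubated at 37°C for a set time with a fluorogenic probe substrate (BQ, DBF or BFC for CYP3A4; CEC for CYP2C19; AMMC for CYP2D6). IC50 derived from net fluorescent signal.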

[1] = molecular target: Botulinum neurotoxin type A (Clostridium botulinum) (UniProt P0DPI0); assay: Inhibition of Clostridium botulinum BoNT/A holotoxin-mediated SNAP-25 cleavage in mouse HBG3 cell-derived motor neurons assessed as full length of SNAP-25 at 10 uM preincubated for 30 mins followed by intoxication measured after 4 hrs by Western blot method relative to control; design: scale not given: the % may be the effect or the level left
[2] = Solubility of the compound by spectrofluorimetric detection-based shake-flask method; assay type: physicochemical
[3] = molecular target: Botulinum neurotoxin type A (Clostridium botulinum) (UniProt P0DPI0); assay: Inhibition of Clostridium botulinum BoNT/A holotoxin-mediated SNAP-25 cleavage in mouse HBG3 cell-derived motor neurons assessed as full length of SNAP-25 at 20 uM treated at 30 mins post intoxication by Western blot method relative to control; design: scale not given: the % may be the effect or the level left
[4] = molecular target: Botulinum neurotoxin type A (Clostridium botulinum) (UniProt P0DPI0); assay: Inhibition of Clostridium botulinum BoNT/A holotoxin-mediated SNAP-25 cleavage in mouse HBG3 cell-derived motor neurons assessed as full length of SNAP-25 at 20 uM preincubated for 30 mins followed by intoxication measured after 4 hrs by Western blot method relative to control; design: scale not given: the % may be the effect or the level left
[5] = Drug uptake in mouse serum at 600 mg/kg, po measured at 60 mins by UPLC-MS/MS method; assay type: ADME, organism-based; conditions: read-out: Drug uptake
In short: (§2)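 Single oral dose (400 mg/kg, 7 mice; 600 mg/kg, 6 mice), dissolved in DMSO and suspended in 0.5% hydroxyethylcellulose–0.1% Tween 80. Blood taken by cardiac puncture under chloroform, one mouse per time point, 15–120 min. Serum proteins precipitated with 2 volumes acetonitrile; analysed by UPLC-MS/MS against blank human serum calibration. Half-life read from the concentration–time curve.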

Mus musculus [6] = assay: Toxicity in mouse assessed as effect on survival at 160 mg/kg, po administered for 3 days measured after 30 days; assay type: organism-based; conditions: in vivo, 720 h
In short: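 Groups of five healthy mice were dosed per os for three consecutive days, suspended in 0.5% hydroxyethylcellulose–0.1% Tween 80. Behaviour and appearance were monitored twice daily for 30 days, with survival assessed at 30 days. Non-toxic was defined as all 5 surviving with normal appearance and behaviour.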

Plasma = assay: Protein binding in human plasma after 4 hrs by equilibrium dialysis method; assay type: ADME, cell-free
In short: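 Equilibrium dialysis against buffer, 4 h at 37°C with shaking. After incubation both chambers were matrix-matched and protein-precipitated with cold acetonitrile/water/formic acid containing internal standard. Supernatants were analysed by LC-MS/MS. % free = buffer-chamber / plasma-chamber concentration × 100.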

Mus musculus [7] = assay: Tmax in mouse at 400 mg/kg, po by UPLC-MS/MS method; assay type: ADME, organism-based; conditions: in vivo
In short: (§3)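 Single oral dose in DMSO suspended in 0.5% hydroxyethylcellulose–0.1% Tween 80, given to 7 (400 mg/kg) or 6 (600 mg/kg) mice. Serum came from cardiac puncture under chloroform, one mouse per time point, 15–120 min. Acetonitrile-precipitated serum was analysed by UPLC-MS/MS against calibration in blank human serum.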

[8] = Protein binding in mouse plasma at 400 mg/kg, po by ultra-centrifugation method; assay type: ADME, organism-based; conditions: read-out: PPB
[9] = Distribution co-efficient, log D of the compound at pH 1 by reversed-phase thin-layer chromatographic method; assay type: physicochemical; conditions: buffer
In short: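 Reversed-phase thin-layer chromatography at pH 1, mobile phase MeOH/HCl (70/30).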

Mus musculus [10] = assay: Drug metabolism in mouse assessed as (3alpha,5beta,7alpha,12alpha)-3-Amino-24-({4-[(7-chloroquinolin-4-yl)amino]butyl}amino)cholane-7,12-diol formation at 400 to 600 mg/kg, po by UPLC-MS/MS method; assay type: ADME, organism-based; conditions: in vivo
[11] = molecular target: Botulinum neurotoxin type A (Clostridium botulinum) (UniProt P0DPI0); assay: Inhibition of Clostridium botulinum BoNT/A holotoxin-mediated SNAP-25 cleavage in mouse HBG3 cell-derived motor neurons assessed as full length of SNAP-25 at 20 uM treated at 60 mins post intoxication by Western blot method relative to control; design: scale not given: the % may be the effect or the level left
Mus musculus [12] = assay: Drug metabolism in mouse assessed as M+32 metabolite formation at 400 to 600 mg/kg, po by UPLC-MS/MS method; assay type: ADME, organism-based; conditions: in vivo
[13] = Drug uptake in mouse serum at 600 mg/kg, po measured at 15 mins by UPLC-MS/MS method; assay type: ADME, organism-based; conditions: read-out: Drug uptake; in short: as §2
Cytochrome P450 2C19 = Cytochrome P450 2C19 (Homo sapiens, UniProt P33261); assay: Inhibition of CYP2C19 (unknown origin) using CEC as substrate; assay type: ADME; in short: as §1
Sequence of Cytochrome P450 2C19 (P33261 whole entry): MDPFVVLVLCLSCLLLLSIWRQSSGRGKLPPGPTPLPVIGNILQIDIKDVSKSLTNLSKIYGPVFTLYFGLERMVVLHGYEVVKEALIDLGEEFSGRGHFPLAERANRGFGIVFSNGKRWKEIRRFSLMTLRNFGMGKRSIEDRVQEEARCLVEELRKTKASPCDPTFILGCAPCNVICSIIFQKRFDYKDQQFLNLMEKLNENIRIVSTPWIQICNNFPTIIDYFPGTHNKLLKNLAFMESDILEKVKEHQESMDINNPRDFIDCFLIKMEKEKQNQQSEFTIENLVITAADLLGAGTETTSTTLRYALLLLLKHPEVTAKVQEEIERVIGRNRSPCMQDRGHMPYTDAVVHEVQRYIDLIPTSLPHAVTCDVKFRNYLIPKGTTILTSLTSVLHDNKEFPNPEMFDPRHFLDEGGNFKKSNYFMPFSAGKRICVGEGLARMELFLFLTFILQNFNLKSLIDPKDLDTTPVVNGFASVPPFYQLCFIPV

Mus musculus [14] = assay: Drug metabolism in mouse assessed as monoacetylated metabolite formation at 400 to 600 mg/kg, po by UPLC-MS/MS method; assay type: ADME, organism-based; conditions: in vivo
Serum = assay: Drug uptake in mouse serum at 400 mg/kg, po measured at 120 mins by UPLC-MS/MS method; assay type: ADME, organism-based; conditions: in vivo, 2 h, BLD = below limit of detection; in short: as §2
[15] = molecular target: Botulinum neurotoxin type A (Clostridium botulinum, UniProt P0DPI0); assay: (§4) Inhibition of Clostridium botulinum BoNT/A light chain using P39 as substrate preincubated for 10 mins followed by substrate addition measured after 10 mins by HPLC method
[16] = molecular target: Botulinum neurotoxin type A (Clostridium botulinum) (UniProt P0DPI0); assay: as §4
Liver = assay: Intrinsic clearance in mouse liver microsomes after 1 hr; assay type: ADME, microsome
In short: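 Substrate-depletion assay: compound incubated with human or mouse liver microsomes for 1 h at 37°C. Half-life and intrinsic clearance derived from compound loss.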

Mus musculus [17] = assay: Half life in mouse at 600 mg/kg, po by UPLC-MS/MS method; assay type: ADME, organism-based; conditions: in vivo; in short: as §2
[18] = Protein binding in mouse plasma at 600 mg/kg, po by ultra-centrifugation method; assay type: ADME, organism-based; conditions: read-out: PPB
[19] = Drug uptake in mouse serum at 600 mg/kg, po measured at 90 mins by UPLC-MS/MS method; assay type: ADME, organism-based; conditions: read-out: Drug uptake; in short: as §2
Mus musculus [20] = assay: Toxicity in mouse assessed as effect on appearance at 400 to 600 mg/kg, po administered as single dose measured 2 times a day for 30 days; assay type: organism-based; conditions: in vivo, 720 h
In short: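 Two groups of 5 healthy mice each received one oral dose, 400 or 600 mg/kg. Survival, appearance and behaviour were followed for 30 days. Non-toxic was defined as all 5 surviving with normal appearance and behaviour.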

Mus musculus [21] = assay: Tmax in mouse at 600 mg/kg, po by UPLC-MS/MS method; assay type: ADME, organism-based; conditions: in vivo; in short: as §3

Sequence of Cytochrome P450 3A4 (P08684 whole entry): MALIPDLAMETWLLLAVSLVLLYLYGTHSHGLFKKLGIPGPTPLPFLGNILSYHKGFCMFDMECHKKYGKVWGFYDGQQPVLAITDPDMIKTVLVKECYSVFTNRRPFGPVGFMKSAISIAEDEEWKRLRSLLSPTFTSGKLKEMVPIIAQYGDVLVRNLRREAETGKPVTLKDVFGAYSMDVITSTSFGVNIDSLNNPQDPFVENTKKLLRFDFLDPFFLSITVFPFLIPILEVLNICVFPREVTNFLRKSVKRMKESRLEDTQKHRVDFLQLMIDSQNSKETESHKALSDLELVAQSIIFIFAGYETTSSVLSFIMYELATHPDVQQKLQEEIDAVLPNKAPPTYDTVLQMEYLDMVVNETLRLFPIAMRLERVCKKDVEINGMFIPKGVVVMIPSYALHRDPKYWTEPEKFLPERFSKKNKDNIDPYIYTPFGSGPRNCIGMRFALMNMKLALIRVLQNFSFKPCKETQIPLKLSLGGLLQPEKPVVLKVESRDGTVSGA

SMILES: CC(=O)O[C@H]1C[C@H]2[C@@H]([C@H](OC(C)=O)C[C@@H]3C[C@H](N)CC[C@@]32C)[C@@H]2CC[C@H]([C@H](C)CCCNCCCCNc3ccnc4cc(Cl)ccc34)[C@@]12C
- IC50 (Cytochrome P450 3A4): 1.2 µM
- Activity [1]: 72%
- solubility thermodynamic [2]: 640 µg/mL (≈ 902 µM)
- Activity [3]: 64%
- Activity [4]: 88%
- concentration at 1 h [5]: 2.5 µM
- Activity (Mus musculus [6]): Non-Toxic
- PPB (Plasma): > 99%
- Tmax (Mus musculus [7]): 22 min
- fraction unbound [8]: < 0.01
- chromatographic logD [9]: 2.55
- Drug metabolism (Mus musculus [10]): Metabolite_Notdetected
- Activity [11]: 45%
- Drug metabolism (Mus musculus [12]): Metabolite_Notdetected
- concentration at 0.25 h [13]: 11.9 µM
- IC50 (Cytochrome P450 2C19): 5 µM
- Drug metabolism (Mus musculus [14]): Metabolite_Notdetected
- Drug uptake (Serum): Bld
- IC50 [15]: 4.5 µM
- inhibition [16]: Dose-dependent effect
- CLH (Liver): < 23 µL/min/mg
- t1/2 (Mus musculus [17]): 23 min
- fraction unbound [18]: < 0.01
- concentration at 1.5 h [19]: 4 µM
- Activity (Mus musculus [20]): Non-Toxic
- Tmax (Mus musculus [21]): 15 min
